From PubChem
Insulin prom act: TRM-6 insulin promoter activation; TRM-6 cells (human fetal islet line), insulin promoter eGFP reporter, imaging; plate-scaled: unstimulated 0, stimulated control 100; activation, % at 2 µM; 130,000 tested, 0.81% active;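 active = activation at 2 µM above a set limit, confirmed on inspection of the cell images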;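 also: share of cells whose green reporter signal exceeds an intensity cutoff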
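Test system: TRM-6 insulin promoter–eGFP reporter cells / Quantity: 1,000 cells per well / Reagent: tamoxifen inducer, 0.75 µM, in seeding medium / Compound dosing: 2 µM final, single concentration / Schedule: overnight tamoxifen, then two-day compound incubation at 37 °C / Measured by: automated fluorescence imaging of paraformaldehyde-fixed, Hoechst-counterstained cells, green channel / Read-out: percent activation from GFP-positive cell fraction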
* hit, by the source's call; [ ] = remark or other dose. This is one part of a sample in which hits are shown more often than they occur.

SMILES	Insulin prom act
CCN(CC)c1ccc(/C=C(/C#N)C(=O)NCc2ccccc2)o1	169
CNC(=O)CSCc1c(F)cccc1Cl	-81
COc1ccccc1N(CC(=O)Nc1ccccc1C)S(C)(=O)=O	8
O=C1/C(=C/c2ccc(F)cc2)CCC1C1CCCC1 (stereo unspecified)	442*
Cc1ccc(NC(=S)NC(NC(=O)c2ccccc2C)C(Cl)(Cl)Cl)c(C)c1 (stereo unspecified)	-3
CC(C)Sc1ncc(S(=O)(=O)c2ccccc2)c(=O)[nH]1	106
O=c1c2ccccc2nnn1CSc1nnc(-c2cccs2)n1Cc1ccccc1	4
CCOC(=O)C1=C(C)NC(=S)NC1c1ccsc1 (stereo unspecified)	0
COC(=O)c1c(NC(=O)CN2CCC3(O)CCCCC3C2c2cc(OC)ccc2OC)sc(C)c1C (stereo unspecified)	-64
Cc1cc(C)cc(NC(=S)NCc2ccc3c(c2)OCO3)c1	-2
Cc1cc(/C=C2/C(=O)N(C)C(=S)N2C)ccc1N1CCCC1	376*
O=C(NCCCN1CCN(c2ccccc2F)CC1)Nc1ccccc1[N+](=O)[O-]	-78
COC(=O)c1c(NC(=O)Cc2cccs2)sc(C(=O)NC2CCCCC2)c1C	290
COc1cc(C2C(C(=O)c3ccc(C)o3)=C(O)C(=O)N2c2cc(C)on2)cc(Br)c1O (stereo unspecified)	5
O=C(O)CC1SC(=Nc2ccccc2)N(c2ccccc2)C1=O (stereo unspecified)	4
COCc1nnc(N)s1	6
CNS(=O)(=O)c1ccc(Cl)nc1	8
CCOC(=O)Cc1csc(NC(=O)C(CC(C)C)NC(=O)C2CCCCC2)n1 (stereo unspecified)	0
O=C(O)/C=C/C(=O)Nc1ccc(NC(=O)c2ccccc2)c(Cl)c1	8
COC(=O)CCC(=O)Nc1cccc(Cl)c1	0
CCC(C)NS(=O)(=O)c1ccc(OCC(=O)Nc2ccc(F)cc2F)cc1 (stereo unspecified)	462*
CCCCN1C2CCCC1CC(NC(=O)N(C(C)C)C(C)C)C2 (stereo unspecified)	267
O=C(c1ccc(NS(=O)(=O)c2cccs2)cc1)N1CCCCC1	-3
COc1ccc(C)cc1NC(=O)C(=O)NNC(=O)COc1ccc(Cl)cc1	0
CCn1c(CN2CCN(c3cccc(C)c3C)CC2)n[nH]c1=S	0
SMILES	Insulin prom act
CC1CCN(S(=O)C23CC4CC(CC(C4)C2)C3)CC1 (stereo unspecified)	5
CCOC(=O)C1CCN(C(=O)Cc2cccs2)CC1	7
O=C(CN1C(=O)NC2(CCCCC2)C1=O)NC1CCCc2ccccc21 (stereo unspecified)	-3
Cc1sc(NC(=O)C2CCCO2)c(C#N)c1C (stereo unspecified)	-9
COc1ccc(CCC(=O)Nc2c(C)n(C)n(-c3ccccc3)c2=O)cc1	-7
COC(=O)c1c(C(=O)OC)c(-c2ccc(Cl)cc2)n2c1CS(=O)(=O)C2	0
Cc1ccc(CNc2ccc3c(c2)OCO3)cc1	440*
Cc1ccc(-n2c(Cl)c(Cl)nc(Cl)c2=O)cc1	233*
O=C(NC(=O)c1ccccc1)OCCN1C(=O)c2ccccc2C1=O	6
Cc1nnc(NC(=O)c2sc3nc(-c4cccs4)cc(C(F)(F)F)c3c2N)s1	107*[may fluoresce]
COc1cccc(NC(=S)N(CCCN2CCOCC2)C(C)c2cc3cccc(OC)c3o2)c1 (stereo unspecified)	259*
COc1ccc(OC)c(NC(=O)CN2CCC(C(=O)c3ccc(C)cc3)CC2)c1	-83
CCOC(=O)CS(=O)(=O)c1ccccc1	0
Cc1ccc(C)n1NC(=O)c1cccc(Cl)c1	-4
Cc1csc(NC(=O)C(NS(=O)(=O)c2ccc(Br)s2)c2ccccc2)n1 (stereo unspecified)	0
O=C(Nc1cc(Cl)cc(Cl)c1)c1ccc(Cn2c(=O)[nH]c3ccsc3c2=O)cc1	-61
CCc1nc2ccc(C(=O)O)cc2nc1CC	0
O=C(CCn1cnc2ccccc2c1=O)Nc1nc2c(s1)CCCC2	510*
O=C(N/N=C/c1cccc([N+](=O)[O-])c1)c1ccc(COc2ccccc2-c2ccccc2)cc1	7
CCOC(=O)c1sc(NC(=O)c2ccccc2F)c(C(N)=O)c1C	-79
O=C(Nc1ccccc1)Nc1ccccc1C(=O)NCc1ccccc1	77*
CCCSc1cc(N2CCOCC2)nc(-c2ccccc2Cl)n1	-8
CC1=C(C#N)C(NC(=O)c2ccc(Cl)cc2)(C(F)(F)F)C(=O)N1 (stereo unspecified)	3
OCCC1CN(CC(c2ccccc2)c2ccccc2)CCN1C1CCCC1 (stereo unspecified)	0
NS(=O)(=O)c1ccc(NC(=S)N2CCN(c3ccccc3Cl)CC2)cc1	-5
O=C(NC1CCN(C(=O)Nc2ccccc2Cl)CC1)c1ccccc1	-7
